CR mimetic SO: lowers age-related superoxide in aged yeast cells | 330,000 compounds, 0.18% hits | superoxide response (% of plate mean), % at 10 µM | S. cerevisiae aged cells, superoxide DHE fluorescence; hits give low values;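 active = superoxide response under a set limit, about three screen SD below normal, cut at about 65% in these data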;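 note: yeast aged for seven days with compound at 30 °C before DHE staining; 100% = average MFI of all compound-treated wells on the plate with controls excluded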
KLK7 zymogen act: proKLK7 (human) activation, primary screen | AID 652039 | activation, % at 7 µM | 370,000 compounds, 0.9% hits | P49862 | purified proKLK7, EDANS-DABCYL substrate fluorescence; 100% is mature enzyme control, 0% vehicle;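 active = activation above the mean of all tested compounds plus 3 SD, computed per campaign excluding outliers beyond control limits, cut at about 13% in these data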
Target sequence (P49862 whole entry, looked up): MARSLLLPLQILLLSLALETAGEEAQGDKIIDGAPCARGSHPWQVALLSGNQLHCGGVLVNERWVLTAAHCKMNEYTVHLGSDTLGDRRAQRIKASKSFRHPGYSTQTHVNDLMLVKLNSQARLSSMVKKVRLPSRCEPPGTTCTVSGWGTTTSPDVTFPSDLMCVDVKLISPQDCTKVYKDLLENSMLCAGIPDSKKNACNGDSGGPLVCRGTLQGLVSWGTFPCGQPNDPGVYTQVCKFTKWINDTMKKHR
T cell HTS: modulates CD8 T cell binding to vesicles. 2C CD8+ T cell-vesicle binding, flow cytometry; hits give low values. response (vesicle binding), % at 7 µM. 330,000 compounds, 0.068% hits. AID 2052;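 active = response, share of CD8 T cells binding vesicles, and their 90th percentile fluorescence all below set limits, cut at about 80% in these data, passing the limit was not always enough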;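 note: values below 100% mean blocked vesicle binding to the CD8+ T cells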
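Test system: purified 2C TCR transgenic mouse naive CD8+ T cells. Probe or stimulus: QL9-peptide-loaded Drosophila micro-vesicles bearing Ld, ICAM-1 and B7-1. Incubation: binding step 1.5 h, 37 °C, antibody labelling 20 min, ice. Measured by: flow cytometry of vesicle-bound cells.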
V-ATPase pHluor: alters yeast V-ATPase proton transport | AID 504577 | S. cerevisiae, pHLuorin cytosolic pH fluorescence | 350,000 compounds, 0.37% hits | response, % at 10 µM; in the data active = response mostly above about 7.3%, no sharp cut-off; inactive = mostly below about 5.4%; note: actives read high
Rce1 inhib: inhibitors of yeast Ras-converting enzyme; Q03530; yeast membranes, quenched prenylated peptide cleavage fluorescence; calls only; 290,000 compounds, 0.27% hits; AID 2563;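 active = fall in fluorescence gain of 50% or more versus controls, with final raw signal at or below 3038400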;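 note: plate controls were neutral control wells for no effect and wells lacking membranes for full effect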
Target sequence (Q03530 whole entry, looked up): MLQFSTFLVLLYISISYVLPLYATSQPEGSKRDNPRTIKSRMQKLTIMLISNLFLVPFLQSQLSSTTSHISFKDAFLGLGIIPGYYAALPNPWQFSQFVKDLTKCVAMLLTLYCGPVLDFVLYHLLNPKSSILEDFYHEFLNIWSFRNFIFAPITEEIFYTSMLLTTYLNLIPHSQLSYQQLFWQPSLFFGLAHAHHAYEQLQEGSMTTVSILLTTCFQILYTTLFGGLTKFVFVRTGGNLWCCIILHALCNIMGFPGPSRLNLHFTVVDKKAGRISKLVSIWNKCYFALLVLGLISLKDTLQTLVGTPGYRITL
MIN6 prolif: MIN6 beta-cell proliferation induction; MIN6 cells proliferation, ATPlite luminescence, 48 h; cells starved in 0.2% serum; 100% = growth in 10% serum; proliferation, % at 10 µM; 330,000 compounds, 0.29% hits; AID 2380;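 active = compounds whose signal lies at least 3.5 SD above the mean of all wells on their plate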;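 note: 0% = DMSO-treated cells in low-serum medium and 100% = 10% serum control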
Superoxide pick: confirmation of caloric restriction mimetics inhibiting yeast age-related superoxide; shares compounds with CR mimetic SO; S. cerevisiae aging, superoxide DHE fluorescence; hits give low values; superoxide response (% of plate), % at 10 µM; 850 compounds, 1% hits; AID 434994;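 active = superoxide signal below 65% of the plate average of sample wells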;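 note: cells aged with compound for 7 days at 30 degrees C before staining; 100% equals mean DHE fluorescence of all compound wells on the plate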
DHE counter: DHE fluorescence interference, counter-screen artifact; shares compounds with CR mimetic SO; S. cerevisiae BY4741, flow cytometry; hits give low values; fluorescence response, % at 10 µM; 850 tested, under 10 active; AID 435000;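 active = fluorescence response below 15%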;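 note: percent of the mean fluorescence averaged over all compound wells on the plate; lower means stronger quenching of DHE signal or ROS scavenging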
The depositor's hits bear a star; i = inactive; / = not tested or not shown; + = active, no number. Hits are enriched below; roughly 1.9% of the tested compounds scored in any of these assays.

SMILES	CR mimetic SO	KLK7 zymogen act	T cell HTS	V-ATPase pHluor	Rce1 inhib	MIN6 prolif	Superoxide pick	DHE counter
CCOc1ccc(NC(=O)CN(C)C(=O)CCCc2c[nH]c3ccccc23)cc1OCC	116	0	888	0	i	0	/	/
Cc1c(Cc2ccccc2)c(=O)oc2cc(OC(=O)c3ccccc3)ccc12	106	-1	208	-8	i	0	/	/
CCC(C)(C)c1ccc(OCCCC[n+]2ccc(C)cc2)c(C(C)(C)CC)c1	61*	0	158	/	i	-6	100	96
CC(C)C(=O)Nc1cccc(NC(=O)c2cccc([N+](=O)[O-])c2)c1	89	0	336	0	i	-3	/	/
NS(=O)(=O)c1ccc(CCNC(=O)c2cc(-c3ccco3)nc3ccccc23)cc1	103	-1	199	2	/	2	/	/
O=C(CN1CCN(c2ccccn2)CC1)Nc1ccc(Cl)c(C(F)(F)F)c1	102	0	242	-3	i	-2	95	103
CC(C)c1[nH]nc2c1C(c1ccc(OC(=O)c3ccco3)cc1)C(C#N)=C(N)O2 (configuration not stated)	105	0	317	2	i	-2	/	/
Fc1ccc(-c2cc(-c3nnc4sc(Cc5cccs5)nn34)[nH]n2)cc1	/	0	/	/	/	/	/	/
CCOC(=O)[C@]12CCCC=C1N(CCc1ccc(OC)c(OC)c1)C(=O)[C@H](CC(=O)NCC13CC4CC(CC(C4)C1)C3)C2	/	0	/	/	/	/	/	/
CCOc1ccccc1NC(=O)COC(=O)CC(C)(C)CC1=NS(=O)(=O)c2ccccc2N1	58*	0	319	6	i	-1	106	110
NC(=NC(=O)c1ccc(OC(F)(F)F)cc1)c1ccc(C(F)(F)F)cn1	62*	0	359	5	i	-3	108	120
Cc1ccc(C(=O)SC2=NCCS2)cc1	58*	1	405	-2	i	0	101	110
CC(=O)c1cnc2c(-c3ccccc3)c(-c3ccccc3)nn2c1C	109	0	430	-1	i	2	116	122
CCn1c(C)nc2c(=O)oc3ccccc3c21	65*	-1	173	-3	+	-2	94	97
COc1ccc(-c2cn3cccnc3n2)cc1NC(=O)CC(C)C	104	4	160	-2	i	-2	/	/
O=c1oc2cc(OCc3ccc(F)cc3F)ccc2cc1-c1ccccn1	91	-3	418	0	i	0	/	/
Cc1nc2ccccc2c2c(N)cccc12	/	0	/	1	/	/	/	/
CCCC(=O)Nc1ccc(NC(=O)c2cc3ccccc3o2)c(OC)c1	117	-1	330	10	i	0	/	/
CCN(CC)S(=O)(=O)c1cc(OC)c(Cl)cc1Cl	58*	0	237	0	i	-1	98	101
O=C1C(c2ccccc2)=[N+]([O-])c2ccccc21	57*	0	522	-1	i	-9	81	95
COc1cccc(CO[C@H]2C=C[C@@H](c3ccccc3)O[C@@H]2COC(C)=O)c1	/	1	/	/	/	/	/	/
CCOC(=O)c1sc(N)nc1C(F)(F)F	/	0	/	1	/	/	/	/
CC1CCN(CCC(=O)Nc2ccc3c(c2)OCCO3)CC1	63*	/	156	/	i	0	117	110
CC1CCc2c(sc(NC(=O)C3CCCO3)c2C#N)C1 (configuration not stated)	105	0	326	4	i	1	/	/
C=CCOn1c(=O)c(-c2cccs2)[n+]([O-])c2ccccc21	62*	-1	833	3	i	0	92	110
SMILES	CR mimetic SO	KLK7 zymogen act	T cell HTS	V-ATPase pHluor	Rce1 inhib	MIN6 prolif	Superoxide pick	DHE counter
CC(=O)Oc1ccc2c(c1)C(=O)c1ccccc1CO2	96	-8	459	5	i	-4	/	/
Cc1ccc(Cl)cc1NS(=O)(=O)c1cn(C)nc1C	61*	-1	427	2	i	-3	102	97
C[C@H]1[C@H](c2ccccc2)Oc2cc(Br)ccc2S(=O)(=O)N1Cc1ccc(Cl)cc1	/	0	/	/	/	/	/	/
CC(COc1ccccc1C#N)CN1CCC(C(O)(c2ccccc2)c2ccccc2)CC1 (configuration not stated)	/	0	/	/	/	/	/	/
C[C@@H]1CN([C@@H](C)CO)C(=O)CCCn2cc(nn2)CO[C@H]1CN(C)C(=O)Nc1ccc(C(C)(C)C)cc1	/	0	/	/	/	/	/	/
Cc1ccccc1NC(=O)CSc1nnc(-c2cc(-c3ccccc3)n[nH]2)n1N	/	0	/	/	/	/	/	/
CCCCNc1ncnc2c1cnn2-c1ccccc1	110	0	261	2	i	-7	105	108
CCn1c2ccc(/C(C)=N\O)cc2c2cc(/C(C)=N\O)ccc21	91	0	130	0	i	0	112	81
CN(C(=O)Nc1cccc(C(F)(F)F)c1)C1CCCCC1	54*	0	288	-4	i	-2	91	103
Cc1ccccc1OCCC(=O)OCC(=O)NC1CCS(=O)(=O)C1 (configuration not stated)	110	0	200	-2	i	-1	/	/
CCN(C(=O)CSc1ncccc1C(=O)OC(C)C)c1cccc(C)c1	63*	0	212	6	i	-1	112	101
C/C(CCC12CC3CC(CC(C3)C1)C2)=N\NC(N)=S	64*	1	241	0	i	-4	114	104
NC(=O)C1CCN(C(=O)CN(c2cccc(C(F)(F)F)c2)S(=O)(=O)c2ccccc2)CC1	109	-1	569	-4	i	-4	/	/
COc1ccccc1NC(=O)c1ccc(Br)o1	121	0	409	-6	i	0	/	/
CC(C)=NNc1nc2sc3c(c2c(=O)[nH]1)CC(C)(C)OC3	50*	-34	231	3	i	4	95	92
CC(=O)O[C@H]1C[C@@H]2CC[C@@H]3[C@H](CC[C@@]4(C)[C@H]3C[C@H]([N+]3(C)CCCCC3)[C@@H]4OC(C)=O)[C@@]2(C)C[C@@H]1N1CCCCC1	92	/	576	/	i	1	103	91
CCSc1ncc(Cl)c(C(=O)Nc2ccc(S(N)(=O)=O)cc2)n1	63*	1	195	4	i	2	102	102
COc1c(O)c(=O)n2c3ccccc3c3ccnc1c32	62*	10	546	-3	i	0	89	95
COc1cccc(NC(=O)CN(C)C(=O)c2ccccc2-c2nc3ccccc3s2)c1	107	0	215	-2	/	-4	/	/
